Measurements from ChEMBL document CHEMBL5257027 (Eur J Med Chem, 2016).

Legend:
SK-MEL-5 [1] = assay: Antiproliferative activity against human SK-MEL-5 cells assessed as total growth inhibition; type: functional
Procedure, shortened: (§1)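 NCI five-dose testing across the 58-line panel gives GI50, TGI and LC50 for each line. Subpanel lines report mean GI50 for each of the nine cancer types.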

COLO 205 [2] = assay: Antiproliferative activity against human COLO 205 cells assessed as reduction in cell growth; type: functional; procedure, shortened: as §1
HCT-15 [3] = assay: Antiproliferative activity against human HCT-15 cells assessed as reduction in cell growth; type: functional; procedure, shortened: as §1
[4] = system: Panel breast (Carcinoma cell lines); assay: Antiproliferative activity against human Panel breast (6 Carcinoma cell lines) assessed as reduction in mean cell growth; type: functional; procedure, shortened: as §1
SK-MEL-5 [5] = assay: Cytotoxicity against human SK-MEL-5 cells; type: functional
Procedure, shortened: (§2)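 Run in the US NCI 58-cell-line screen covering nine cancer types (leukemia, NSCLC, colon, CNS, melanoma, ovarian, renal, prostate, breast). Five-dose mode gave GI50, TGI and LC50 values for each cell line. In the single-dose pre-screen, % inhibition was taken as 100 minus growth percentage.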

COLO 205 [6] = assay: Antiproliferative activity against human COLO 205 cells assessed as inhibition of cell growth at 10 uM; type: functional
Procedure, shortened: (§3)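 NCI 58-cell-line screen covering leukemia, NSCLC, colon, CNS, melanoma, ovarian, renal, prostate and breast lines. Compounds given once at […] (micromolar per the line). Percent inhibition taken as 100 minus growth percent. Panel line reports the mean over all 58 lines.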

[7] = target: Epidermal growth factor receptor (Homo sapiens) (UniProt P00533); assay: Inhibition of EGFR (unknown origin) at 10 uM using […] as substrate incubated for 40 mins in presence of [gamma33P]ATP by scintillation counting based hotspot kinase assay relative to control
Sequence of Epidermal growth factor receptor (Homo sapiens) (P00533 whole entry): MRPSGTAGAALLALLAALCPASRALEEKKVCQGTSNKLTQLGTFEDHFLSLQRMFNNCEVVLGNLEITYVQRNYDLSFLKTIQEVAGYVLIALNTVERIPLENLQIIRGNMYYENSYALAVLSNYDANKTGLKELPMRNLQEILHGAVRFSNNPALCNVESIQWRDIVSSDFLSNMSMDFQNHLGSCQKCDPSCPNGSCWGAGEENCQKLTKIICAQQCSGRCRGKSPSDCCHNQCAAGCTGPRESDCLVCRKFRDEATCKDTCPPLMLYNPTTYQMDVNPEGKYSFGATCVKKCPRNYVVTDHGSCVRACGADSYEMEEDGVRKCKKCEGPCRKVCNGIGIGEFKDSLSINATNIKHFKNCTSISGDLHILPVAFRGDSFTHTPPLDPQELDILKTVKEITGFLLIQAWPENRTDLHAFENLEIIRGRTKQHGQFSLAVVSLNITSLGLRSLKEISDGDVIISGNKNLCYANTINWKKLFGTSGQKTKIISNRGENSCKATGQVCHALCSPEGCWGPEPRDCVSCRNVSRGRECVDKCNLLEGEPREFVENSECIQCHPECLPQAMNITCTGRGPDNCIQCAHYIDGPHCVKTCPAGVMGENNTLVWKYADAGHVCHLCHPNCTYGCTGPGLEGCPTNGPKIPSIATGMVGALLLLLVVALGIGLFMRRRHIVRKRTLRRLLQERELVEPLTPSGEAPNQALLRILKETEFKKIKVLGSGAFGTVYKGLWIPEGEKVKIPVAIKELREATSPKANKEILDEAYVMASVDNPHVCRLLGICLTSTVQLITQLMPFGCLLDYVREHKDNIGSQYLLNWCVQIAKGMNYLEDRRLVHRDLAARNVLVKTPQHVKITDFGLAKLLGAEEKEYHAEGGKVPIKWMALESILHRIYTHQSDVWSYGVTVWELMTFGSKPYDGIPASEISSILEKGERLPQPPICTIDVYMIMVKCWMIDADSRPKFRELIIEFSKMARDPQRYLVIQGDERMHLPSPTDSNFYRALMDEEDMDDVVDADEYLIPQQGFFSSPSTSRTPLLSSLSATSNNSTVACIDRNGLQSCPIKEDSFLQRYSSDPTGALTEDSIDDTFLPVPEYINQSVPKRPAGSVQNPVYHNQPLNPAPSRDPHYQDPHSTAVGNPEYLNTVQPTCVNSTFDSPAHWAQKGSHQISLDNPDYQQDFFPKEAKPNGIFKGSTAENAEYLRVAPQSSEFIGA

K562 [8] = assay: Antiproliferative activity against human K562 cells assessed as total growth inhibition; type: functional; procedure, shortened: as §1
SK-MEL-5 [9] = assay: Antiproliferative activity against human SK-MEL-5 cells assessed as reduction in cell growth; type: functional; procedure, shortened: as §1
NCI/ADR-RES [10] = assay: Cytotoxicity against human NCI/ADR-RES cells; type: functional; procedure, shortened: as §2
COLO 205 [11] = assay: Cytotoxicity against human COLO 205 cells; type: functional; procedure, shortened: as §2
[12] = Antiproliferative activity against human Panel non-small cell lung cancer (8 Carcinoma cell lines) assessed as reduction in mean cell growth; type: functional; settings: Non-small cell lung cancer cell line; procedure, shortened: as §1
K562 [13] = assay: Cytotoxicity against human k562 cells; type: functional; settings: read-out: LC50 (the source's name); procedure, shortened: as §2
[14] = system: Panel melanoma (Carcinoma cell lines); assay: Antiproliferative activity against human Panel melanoma (9 Carcinoma cell lines) assessed as reduction in mean cell growth; type: functional; procedure, shortened: as §1
LOX IMVI = assay: Antiproliferative activity against human LOX IMVI cells assessed as inhibition of cell growth at 10 uM; type: functional; procedure, shortened: as §3
PC-3 [15] = assay: Cytotoxicity against human PC-3 cells; type: functional; procedure, shortened: as §2
RXF 393 [16] = assay: Cytotoxicity against human RXF 393 cells; type: functional; procedure, shortened: as §2
NCI/ADR-RES [17] = assay: Antiproliferative activity against human NCI/ADR-RES cells assessed as total growth inhibition; type: functional; procedure, shortened: as §1
HCT-15 [18] = assay: Antiproliferative activity against human HCT-15 cells assessed as total growth inhibition; type: functional; procedure, shortened: as §1
[19] = system: Panel CNS (Carcinoma cell lines); assay: Antiproliferative activity against human Panel CNS (6 Carcinoma cell lines) assessed as reduction in mean cell growth; type: functional; procedure, shortened: as §1
[20] = target: Serine/threonine-protein kinase B-raf (Homo sapiens, UniProt P15056, V600E); assay: Inhibition of B-RAF V600E mutant (unknown origin) using […] as substrate incubated for 40 mins in presence of [gamma33P]ATP by scintillation counting based hotspot kinase assay
Sequence of Serine/threonine-protein kinase B-raf (P15056 2-766 V600E limits assumed): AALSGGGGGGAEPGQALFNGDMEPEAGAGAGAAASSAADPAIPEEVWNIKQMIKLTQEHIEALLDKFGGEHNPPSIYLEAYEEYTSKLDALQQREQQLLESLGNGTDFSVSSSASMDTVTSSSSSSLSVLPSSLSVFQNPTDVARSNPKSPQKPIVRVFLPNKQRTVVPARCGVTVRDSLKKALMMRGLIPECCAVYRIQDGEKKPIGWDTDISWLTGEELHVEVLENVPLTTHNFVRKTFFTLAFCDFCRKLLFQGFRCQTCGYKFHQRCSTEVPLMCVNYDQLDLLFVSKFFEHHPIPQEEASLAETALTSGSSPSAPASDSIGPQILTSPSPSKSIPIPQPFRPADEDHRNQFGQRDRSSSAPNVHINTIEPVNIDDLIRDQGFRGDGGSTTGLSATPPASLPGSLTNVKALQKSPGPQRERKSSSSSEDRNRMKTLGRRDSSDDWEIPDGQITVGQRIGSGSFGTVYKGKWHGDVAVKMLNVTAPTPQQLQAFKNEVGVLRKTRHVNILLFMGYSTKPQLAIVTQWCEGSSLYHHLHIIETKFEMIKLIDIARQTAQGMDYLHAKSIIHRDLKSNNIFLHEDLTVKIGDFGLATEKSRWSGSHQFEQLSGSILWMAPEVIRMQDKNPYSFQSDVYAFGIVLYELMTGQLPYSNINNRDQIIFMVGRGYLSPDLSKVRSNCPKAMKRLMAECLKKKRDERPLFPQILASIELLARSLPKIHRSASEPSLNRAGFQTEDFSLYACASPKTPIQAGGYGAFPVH

SNB-75 [21] = assay: Antiproliferative activity against human SNB-75 cells assessed as total growth inhibition; type: functional; procedure, shortened: as §1
MDA-MB-468 [22] = assay: Antiproliferative activity against human MDA-MB-468 cells assessed as reduction in cell growth; type: functional; procedure, shortened: as §1
[23] = target: T1, RAF proto-oncogene serine/threonine-protein kinase (Homo sapiens, UniProt P04049); assay: Inhibition of RAF1 (unknown origin) using […] as substrate incubated for 40 mins in presence of [gamma33P]ATP by scintillation counting based hotspot kinase assay
T1 sequence (P04049 whole entry): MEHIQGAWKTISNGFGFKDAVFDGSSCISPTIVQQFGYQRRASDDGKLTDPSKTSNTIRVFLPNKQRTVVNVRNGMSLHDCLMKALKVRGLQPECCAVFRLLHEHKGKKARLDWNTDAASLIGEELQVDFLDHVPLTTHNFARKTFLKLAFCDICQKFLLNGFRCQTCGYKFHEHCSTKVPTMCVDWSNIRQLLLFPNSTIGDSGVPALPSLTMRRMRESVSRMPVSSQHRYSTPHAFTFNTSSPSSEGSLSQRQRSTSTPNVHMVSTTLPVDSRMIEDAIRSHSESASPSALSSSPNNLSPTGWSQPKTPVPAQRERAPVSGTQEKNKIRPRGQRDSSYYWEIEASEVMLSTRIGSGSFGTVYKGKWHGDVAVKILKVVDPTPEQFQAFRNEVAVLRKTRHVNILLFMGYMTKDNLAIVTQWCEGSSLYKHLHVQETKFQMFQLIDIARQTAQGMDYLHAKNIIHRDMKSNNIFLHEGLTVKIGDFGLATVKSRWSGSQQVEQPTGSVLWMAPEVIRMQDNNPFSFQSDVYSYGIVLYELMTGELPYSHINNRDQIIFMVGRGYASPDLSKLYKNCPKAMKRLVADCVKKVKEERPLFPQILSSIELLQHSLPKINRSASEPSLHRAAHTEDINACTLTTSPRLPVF
Procedure, shortened: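 IC50 from a radiometric assay. Kinase (5–10 mU) is incubated in 25 mM Tris pH 7.5 with 0.02 mM EGTA, 0.66 mg/mL myelin basic protein as substrate, 10 mM magnesium acetate and [γ33P]ATP. Mg-ATP starts the reaction, which runs 40 min at room temperature. It is stopped with 3% phosphoric acid, captured on filtermat, washed and counted by scintillation.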

HOP-92 [24] = assay: Antiproliferative activity against human HOP-92 cells assessed as total growth inhibition; type: functional; procedure, shortened: as §1
MDA-MB-468 [25] = assay: Cytotoxicity against human MDA-MB-468 cells; type: functional; settings: read-out: LC50 (the source's name); procedure, shortened: as §2
SNB-75 [26] = assay: Cytotoxicity against human SNB-75 cells; type: functional; settings: read-out: LC50 (the source's name); procedure, shortened: as §2
K562 [27] = assay: Antiproliferative activity against human K562 cells assessed as reduction in cell growth; type: functional; procedure, shortened: as §1
SNB-75 [28] = assay: Antiproliferative activity against human SNB-75 cells assessed as reduction in cell growth; type: functional; procedure, shortened: as §1
HCC 2998 = assay: Antiproliferative activity against human HCC 2998 cells assessed as inhibition of cell growth at 10 uM; type: functional; procedure, shortened: as §3
PC-3 [29] = assay: Antiproliferative activity against human PC-3 cells assessed as reduction in cell growth; type: functional; procedure, shortened: as §1
[30] = target: T1, RAF proto-oncogene serine/threonine-protein kinase; assay: Inhibition of RAF1 (unknown origin) at 10 uM using […] as substrate incubated for 40 mins in presence of [gamma33P]ATP by scintillation counting based hotspot kinase assay relative to control
HOP-92 [31] = assay: Antiproliferative activity against human HOP-92 cells assessed as reduction in cell growth; type: functional; procedure, shortened: as §1
[32] = target: Mitogen-activated protein kinase 14 (Homo sapiens) (UniProt Q16539); assay: Inhibition of MAPK14 (p38 alpha) (unknown origin) at 10 uM using […] as substrate incubated for 40 mins in presence of [gamma33P]ATP by scintillation counting based hotspot kinase assay relative to control
Sequence of Mitogen-activated protein kinase 14 (Homo sapiens) (Q16539 whole entry): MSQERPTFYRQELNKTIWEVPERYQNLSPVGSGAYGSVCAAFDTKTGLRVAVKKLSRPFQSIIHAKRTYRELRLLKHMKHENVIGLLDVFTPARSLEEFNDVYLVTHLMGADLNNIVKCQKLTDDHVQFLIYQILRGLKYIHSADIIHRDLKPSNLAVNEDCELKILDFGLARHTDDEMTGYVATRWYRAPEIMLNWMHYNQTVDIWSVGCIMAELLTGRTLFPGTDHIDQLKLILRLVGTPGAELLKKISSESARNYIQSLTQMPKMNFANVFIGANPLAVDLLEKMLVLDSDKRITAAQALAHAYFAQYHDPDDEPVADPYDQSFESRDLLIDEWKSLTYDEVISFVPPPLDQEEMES

COLO 205 [33] = assay: Antiproliferative activity against human COLO 205 cells assessed as total growth inhibition; type: functional; procedure, shortened: as §1
[34] = system: Panel leukemia (Carcinoma cell lines); assay: Antiproliferative activity against human Panel leukemia (5 Carcinoma cell lines) assessed as reduction in mean cell growth; type: functional; procedure, shortened: as §1
NCI/ADR-RES [35] = assay: Antiproliferative activity against human NCI/ADR-RES cells assessed as reduction in cell growth; type: functional; procedure, shortened: as §1
[36] = system: Panel prostate (Carcinoma cell lines); assay: Antiproliferative activity against human Panel prostate (2 Carcinoma cell lines) assessed as reduction in mean cell growth; type: functional; procedure, shortened: as §1
MDA-MB-468 [37] = assay: Antiproliferative activity against human MDA-MB-468 cells assessed as total growth inhibition; type: functional; procedure, shortened: as §1
HOP-92 [38] = assay: Cytotoxicity against human HOP-92 cells; type: functional; procedure, shortened: as §2
[39] = target: Tyrosine-protein kinase ABL1 (Homo sapiens) (UniProt P00519); assay: Inhibition of ABL (unknown origin) at 10 uM using […] as substrate incubated for 40 mins in presence of [gamma33P]ATP by scintillation counting based hotspot kinase assay relative to control
Sequence of Tyrosine-protein kinase ABL1 (Homo sapiens) (P00519 whole entry): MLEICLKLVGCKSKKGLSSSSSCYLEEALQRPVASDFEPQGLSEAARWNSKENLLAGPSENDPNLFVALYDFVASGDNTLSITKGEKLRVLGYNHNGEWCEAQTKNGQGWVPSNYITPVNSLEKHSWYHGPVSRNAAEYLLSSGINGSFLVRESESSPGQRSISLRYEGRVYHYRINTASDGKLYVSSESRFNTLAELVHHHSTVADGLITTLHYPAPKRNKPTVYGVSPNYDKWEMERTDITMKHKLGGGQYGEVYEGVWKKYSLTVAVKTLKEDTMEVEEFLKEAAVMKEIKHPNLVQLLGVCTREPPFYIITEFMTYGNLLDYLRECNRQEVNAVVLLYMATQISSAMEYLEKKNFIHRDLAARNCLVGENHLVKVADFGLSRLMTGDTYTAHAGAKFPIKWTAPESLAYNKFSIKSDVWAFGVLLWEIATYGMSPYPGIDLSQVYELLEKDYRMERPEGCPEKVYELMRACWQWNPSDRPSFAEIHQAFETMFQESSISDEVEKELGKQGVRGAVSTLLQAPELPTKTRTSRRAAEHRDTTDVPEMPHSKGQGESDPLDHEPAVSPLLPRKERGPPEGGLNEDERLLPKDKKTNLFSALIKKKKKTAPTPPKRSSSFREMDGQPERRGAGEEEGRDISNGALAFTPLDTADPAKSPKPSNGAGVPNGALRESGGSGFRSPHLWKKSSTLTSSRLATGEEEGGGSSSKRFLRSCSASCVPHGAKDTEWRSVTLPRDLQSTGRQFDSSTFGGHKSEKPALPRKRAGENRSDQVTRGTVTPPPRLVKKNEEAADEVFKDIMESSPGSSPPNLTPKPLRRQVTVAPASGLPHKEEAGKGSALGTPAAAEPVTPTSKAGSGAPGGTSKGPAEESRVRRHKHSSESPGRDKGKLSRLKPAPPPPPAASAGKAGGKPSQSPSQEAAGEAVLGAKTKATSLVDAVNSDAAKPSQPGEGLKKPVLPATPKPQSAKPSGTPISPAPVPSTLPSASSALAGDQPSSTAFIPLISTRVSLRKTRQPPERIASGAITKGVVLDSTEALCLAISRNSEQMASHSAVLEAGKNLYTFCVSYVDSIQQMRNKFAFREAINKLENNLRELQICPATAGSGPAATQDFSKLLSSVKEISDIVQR

RXF 393 [40] = assay: Antiproliferative activity against human RXF 393 cells assessed as reduction in cell growth; type: functional; procedure, shortened: as §1
[41] = system: Serine/threonine-protein kinase B-raf (Homo sapiens), P15056 [V600E]; assay: Inhibition of B-RAF V600E mutant (unknown origin) at 10 uM using […] as substrate incubated for 40 mins in presence of [gamma33P]ATP by scintillation counting based hotspot kinase assay relative to control
Sequence of Serine/threonine-protein kinase B-raf (Homo sapiens), P15056 [V600E] (P15056 whole entry V600E): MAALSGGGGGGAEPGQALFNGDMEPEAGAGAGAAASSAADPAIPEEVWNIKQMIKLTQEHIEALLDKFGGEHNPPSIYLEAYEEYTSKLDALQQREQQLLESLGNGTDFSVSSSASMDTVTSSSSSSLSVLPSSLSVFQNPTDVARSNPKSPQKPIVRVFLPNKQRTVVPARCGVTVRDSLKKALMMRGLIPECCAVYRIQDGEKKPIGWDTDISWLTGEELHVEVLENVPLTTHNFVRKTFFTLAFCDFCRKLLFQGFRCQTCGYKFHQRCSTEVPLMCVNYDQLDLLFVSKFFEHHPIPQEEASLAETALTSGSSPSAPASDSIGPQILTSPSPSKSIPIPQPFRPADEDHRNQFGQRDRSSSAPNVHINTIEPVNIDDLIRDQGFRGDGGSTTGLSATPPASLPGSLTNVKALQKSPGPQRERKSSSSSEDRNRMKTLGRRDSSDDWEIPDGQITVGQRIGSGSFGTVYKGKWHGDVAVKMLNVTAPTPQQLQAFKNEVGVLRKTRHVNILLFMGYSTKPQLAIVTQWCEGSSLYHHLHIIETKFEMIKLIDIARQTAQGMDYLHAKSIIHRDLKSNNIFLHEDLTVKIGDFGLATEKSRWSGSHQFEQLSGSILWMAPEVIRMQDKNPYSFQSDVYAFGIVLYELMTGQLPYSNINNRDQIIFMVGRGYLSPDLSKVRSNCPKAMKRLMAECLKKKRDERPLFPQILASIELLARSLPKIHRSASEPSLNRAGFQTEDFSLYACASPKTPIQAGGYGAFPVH

PC-3 [42] = assay: Antiproliferative activity against human PC-3 cells assessed as total growth inhibition; type: functional; procedure, shortened: as §1
[43] = Antiproliferative activity against human Panel NCI-58 (58 Carcinoma cell lines) assessed as reduction in mean cell growth at 10 uM; type: functional; set-up: scale not given: the % may be the effect or the level left; procedure, shortened: as §3
[44] = system: Panel renal (Carcinoma cell lines); assay: Antiproliferative activity against human Panel renal (8 Carcinoma cell lines) assessed as reduction in mean cell growth; type: functional; procedure, shortened: as §1
[45] = system: Panel colon (Carcinoma cell lines); assay: Antiproliferative activity against human Panel colon (7 Carcinoma cell lines) assessed as reduction in mean cell growth; type: functional; procedure, shortened: as §1
Homo sapiens = species: Homo sapiens; assay: Inhibition of ABL […] mutant (unknown origin) at 10 uM using […] as substrate incubated for 40 mins in presence of [gamma33P]ATP by scintillation counting based hotspot kinase assay relative to control
RXF 393 [46] = assay: Antiproliferative activity against human RXF 393 cells assessed as total growth inhibition; type: functional; procedure, shortened: as §1
L132 = assay: Cytotoxicity against human L132 cells assessed as reduction in cell growth at 31.3 to 100 uM relative to control; type: toxicity, cell-based; set-up: scale not given: the % may be the effect or the level left; settings: l132, 100 µM, dose 31.3-100 µM
[47] = target: Serine/threonine-protein kinase B-raf (Homo sapiens) (UniProt P15056); assay: Inhibition of B-RAF (unknown origin) at 10 uM using […] as substrate incubated for 40 mins in presence of [gamma33P]ATP by scintillation counting based hotspot kinase assay relative to control
Sequence of Serine/threonine-protein kinase B-raf (Homo sapiens) (P15056 whole entry): as the sequence (P15056 whole entry V600E) above, with E600V counted along it

[48] = system: Panel ovarian (Carcinoma cell lines); assay: Antiproliferative activity against human Panel ovarian (7 Carcinoma cell lines) assessed as reduction in mean cell growth; type: functional; procedure, shortened: as §1
HCT-15 [49] = assay: Cytotoxicity against human HCT-15 cells; type: functional; settings: read-out: LC50 (the source's name); procedure, shortened: as §2

Work on COc1cccc(-c2nn(-c3ccccc3)cc2-c2ccnc(NCCCNC(=O)Nc3ccc(Cl)c(Cl)c3)c2)c1 yielded a TGI (SK-MEL-5 [1]) of 3.32 µM, a GI50 (COLO 205 [2]) of 1.87 µM and a GI50 (HCT-15 [3]) of 2.4 µM. The GI50 [4] was 2.69 µM, the LC50 (SK-MEL-5 [5]) was 6.3 µM and the inhibition at 10 µM (COLO 205 [6]) was 145%. For the same compound, the inhibition [7] was 3.38%, the TGI (K562 [8]) was 5.85 µM and the GI50 (SK-MEL-5 [9]) was 1.75 µM. For the same compound, the LC50 (NCI/ADR-RES [10]) was 86.9 µM, the LC50 (lethal concentration 50%) (COLO 205 [11]) was 7.8 µM and the GI50 [12] was 3.51 µM. For the same compound, the CC50 (K562 [13]) was 100 µM, the GI50 [14] was 1.89 µM and the inhibition at 10 µM (LOX IMVI) was 192%. The LC50 (PC-3 [15]) was 100 µM, the LC50 (RXF 393 [16]) was 23 µM and the TGI (NCI/ADR-RES [17]) was 5.39 µM. It also gave a TGI (HCT-15 [18]) of 6.66 µM, a GI50 [19] of 2.93 µM and an IC50 [20] of 0.77 µM. It also gave a TGI (SNB-75 [21]) of 19.2 µM, a GI50 (MDA-MB-468 [22]) of 1.92 µM and an IC50 [23] of 1.5 µM. It also gave a TGI (HOP-92 [24]) of 7.68 µM, a CC50 (MDA-MB-468 [25]) of 9.82 µM and a CC50 (SNB-75 [26]) of 100 µM. The GI50 (K562 [27]) was 2.38 µM, the GI50 (SNB-75 [28]) was 2.52 µM and the inhibition at 10 µM (HCC 2998) was 162%. The GI50 (PC-3 [29]) was 3.96 µM, the inhibition [30] was 87.7% and the GI50 (HOP-92 [31]) was 2.32 µM. For the same compound, the inhibition [32] was 45.8%, the TGI (COLO 205 [33]) was 3.82 µM and the GI50 [34] was 2.31 µM. The GI50 (NCI/ADR-RES [35]) was 2.19 µM, the GI50 [36] was 4.71 µM and the TGI (MDA-MB-468 [37]) was 4.34 µM. The LC50 (HOP-92 [38]) was 71 µM, the inhibition [39] was 7.7% and the GI50 (RXF 393 [40]) was 1.8 µM. For the same compound, the inhibition [41] was 90.4%, the TGI (PC-3 [42]) was 22.4 µM and the Activity [43] was 104.1%. For the same compound, the GI50 [44] was 3.14 µM, the GI50 [45] was 2.44 µM and the inhibition (Homo sapiens) was 6.38%. The TGI (RXF 393 [46]) was 4.87 µM, the Activity (L132) was 50% and the inhibition [47] was 56.9%. For the same compound, the GI50 [48] was 3.74 µM and the CC50 (HCT-15 [49]) was 29.1 µM.
